This is an account of results in publication PMC7610841 (Nature, 2020).

One assay deals with GFP-Wingless. In words: In vivo trapping of GFP-Wingless at the surface of wing imaginal disc cells. As to conditions: overexpressed with ptc-Gal4 in wing imaginal discs; listed as hGPC4. Further details: species or system Drosophila. An outline of the steps:
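GFP-Wingless knock-in wing discs with V5-tagged human GPC4, GPC6, GPC3 or GPC5 driven by ptc-Gal4, crossed at 25°C. Surface capture of GFP-Wingless imaged by confocal microscopy after immunostaining with Alexa-conjugated secondaries and DAPI mounting. Three independent repeats.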

In the next assay the test system is senseless. In words: Effect of overexpression on high target gene senseless in wing discs. The assay is classed as in vivo, Drosophila. As to conditions: driven with ptc-Gal4 in wing discs. An outline of the steps: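 Wing discs from crosses at 25°C, with V5-tagged human glypican UAS-attB transgenes driven by ptc-Gal4 (senseless) or en-Gal4 (Distal-less). Discs immunostained with Alexa-conjugated secondaries, DAPI-mounted and imaged by confocal microscopy. Distal-less signal quantified in boxed regions and plotted separately for anterior and posterior compartments. Three independent repeats.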

The subject of another assay is extracellular Wingless. In words: In vivo trapping of endogenous extracellular Wingless in wing discs. The conditions noted are these: overexpressed with ptc-gal4 in wing discs; extracellular Wingless staining. Also on record: species or system Drosophila. An outline of the steps:
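HA-tagged wild-type or point-mutant Dlp/Dally transgenes (attP2 landing site) driven by ptc-gal4, crossed at 25°C. Wing discs immunostained for extracellular Wingless using an extracellular staining protocol, DAPI-mounted and imaged on a confocal microscope. Three independent repeats.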

B1: GPC4: human glypican of Dlp family; secreted ΔGPI form (amino acids 1-487) in solubilisation assays (protein)
chain: ALLAAELKSKSCSEVRRLYVSKGFNKNDAPLHEINGDHLKICPQGSTCCSQEMEEKYSLQSKDDFKSVVSEQCNHLQAVFASRYKKFDEFFKELLENAEKSLNDMFVKTYGHLYMQNSELFKDLFVELKRYYVVGNVNLEEMLNDFWARLLERMFRLVNSQYHFTDEYLECVSKYTEQLKPFGDVPRKLKLQVTRAFVAARTFAQGLAVAGDVVSKVSVVNPTAQCTHALLKMIYCSHCRGLVTVKPCYNYCSNIMRGCLANQGDLDFEWNNFIDAMLMVAERLEGPFNIESVMDPIDVKISDAIMNMQDNSVQVSQKVFQGCGPPKPLPAGRISRSISESAFSARFRPHHPEERPTTAAGTSLDRLVTDVKEKLKQAKKFWSSLPSNVCNDERMAAGNGNEDDCWNGKGKSRYLFAVTGNGLANQGNNPEVQVDTSKPDILILRQIMALRVMTSKMKNAYNGNDVDFFDISDESSGEGSGSGCEYQQCPSEFDYNATDHAGKSANEKADS
modifications: left off: V5, internal (immediately after the signal peptide), state not stated
For the molecule B1, the “trapping of GFP-Wingless at the cell surface” value in the assay on GFP-Wingless is given as “trapped Wingless”. Further, in the assay on senseless, the “effect on high target gene senseless” value was “inhibit the high target gene senseless”.

B2: Dlp[F172T, F195Y]: Dlp mutant replacing hydrophobic residues with polar ones (protein)
chain: MLHQQQQQQHLHCRRKATATTTARLVIFSSPLLLLLLTTHLPPTLQADNGPAPQVAALAAPNPAGGVAGSSIIDQFSPNCSAVTHIFQARGIDAIEIPQKPSNERVLRYCESPSVGTCCTYNMETRMAMQSRQQLEGHTKDQISRMSGILGSKATKFKDIFTALLKESRTQTNSMFIRTYGVIYERNSYVFSDLYKELETYFANGRVDLLEVMDKFFNTLYQKMFTVLNTQYTFDENYMRCVSEHMKELKPFGDVPDKLSVQIKRSFVATRTYGQALTTASEVAKKVLNVRLNADCTGALTKMQHCGACKGYTEKPCTNYCVNVIKGCLHYQHEFDSEWENFAMAMDKVAERLLGSFNIVMVVEPLNIKISEAIMNFQDSGQDITNRVFQGCGRPKLKKMKRSISPKLQGVQILNARSPVEADTLDIDETLDEAIVLRERRAAEPGSQETSAQQSQEQGVGKSGNGGGGGGGNNRRQQQRRKQQQQRRKQQNNRDDNDDDDNESGGGREPILDRIVRDIRQRVKDYKKFWSNLPHSVCSNEDIASSSDVDGMCWNGHTIDRYMHSITTEHGSNPEFTGNPASTKQTAQMASQLSHLKNAIVHLRNAYNGQDVEWSEQEELPYAGSGAGSGSGSEDDEDDDEGSGLGPFEPSHKPDVERPSVDADNDDDEDAGGRGHMPTHTSRPTSGVDDKNPLIHTTHFDQDHNDLDEDHRQLDEDEDTDAGHDGANDNRSSDAPEKMTLRRALVVYLLPLYMAWFGGVCADLL
modifications: left off: HA, end not stated, kept
In the case of B2, the “trapping of endogenous Wingless” value with extracellular Wingless is given as “reduced trapping, though not completely”.

B3: Dlp[R169E, T170N, Q171M, F172T]: Dlp mutant introducing the putative glycosylation site of Dally (protein)
chain: MLHQQQQQQHLHCRRKATATTTARLVIFSSPLLLLLLTTHLPPTLQADNGPAPQVAALAAPNPAGGVAGSSIIDQFSPNCSAVTHIFQARGIDAIEIPQKPSNERVLRYCESPSVGTCCTYNMETRMAMQSRQQLEGHTKDQISRMSGILGSKATKFKDIFTALLKESENMTNSMFIRTYGVIYERNSYVFSDLFKELETYFANGRVDLLEVMDKFFNTLYQKMFTVLNTQYTFDENYMRCVSEHMKELKPFGDVPDKLSVQIKRSFVATRTYGQALTTASEVAKKVLNVRLNADCTGALTKMQHCGACKGYTEKPCTNYCVNVIKGCLHYQHEFDSEWENFAMAMDKVAERLLGSFNIVMVVEPLNIKISEAIMNFQDSGQDITNRVFQGCGRPKLKKMKRSISPKLQGVQILNARSPVEADTLDIDETLDEAIVLRERRAAEPGSQETSAQQSQEQGVGKSGNGGGGGGGNNRRQQQRRKQQQQRRKQQNNRDDNDDDDNESGGGREPILDRIVRDIRQRVKDYKKFWSNLPHSVCSNEDIASSSDVDGMCWNGHTIDRYMHSITTEHGSNPEFTGNPASTKQTAQMASQLSHLKNAIVHLRNAYNGQDVEWSEQEELPYAGSGAGSGSGSEDDEDDDEGSGLGPFEPSHKPDVERPSVDADNDDDEDAGGRGHMPTHTSRPTSGVDDKNPLIHTTHFDQDHNDLDEDHRQLDEDEDTDAGHDGANDNRSSDAPEKMTLRRALVVYLLPLYMAWFGGVCADLL
modifications: left off: HA, end not stated, kept
Take B3: in the assay with extracellular Wingless, the “trapping of endogenous Wingless” value is given as “reduced trapping, though not completely”.

B4: Dlp[N367C, M175C]^ΔGPI: Dlp mutant with engineered disulphide bridge locking closed, apo conformation (protein)
chain: PQVAALAAPNPAGGVAGSSIIDQFSPNCSAVTHIFQARGIDAIEIPQKPSNERVLRYCESPSVGTCCTYNMETRMAMQSRQQLEGHTKDQISRMSGILGSKATKFKDIFTALLKESRTQFNSCFIRTYGVIYERNSYVFSDLFKELETYFANGRVDLLEVMDKFFNTLYQKMFTVLNTQYTFDENYMRCVSEHMKELKPFGDVPDKLSVQIKRSFVATRTYGQALTTASEVAKKVLNVRLNADCTGALTKMQHCGACKGYTEKPCTNYCVNVIKGCLHYQHEFDSEWENFAMAMDKVAERLLGSFNIVMVVEPLCIKISEAIMNFQDSGQDITNRVFQGCGRPKLKKMKRSISPKLQGVQILNARSPVEADTLDIDETLDEAIVLRERRAAEPGSQETSAQQSQEQGVGKSGNGGGGGGGNNRRQQQRRKQQQQRRKQQNNRDDNDDDDNESGGGREPILDRIVRDIRQRVKDYKKFWSNLPHSVCSNEDIASSSDVDGMCWNGHTIDRYMHSITTEHGSNPEFTGNPASTKQTAQMASQLSHLKNAIVHLRNAYNGQDVEWSEQEELPYAGSGAGSGSGSEDDEDDDEGSGLGPFEPSHKPDVERPSVDADNDDDEDAGGRGHMPTHTSRPTSGVDDKNPLIHTTHFDQDHNDLDEDHRQLDEDEDTDAG
modifications: left off: V5, C-terminal, kept
Turning to B4, the “trapping of endogenous Wingless” value in the assay on extracellular Wingless is on record as “no in vivo trapping activity”.

B5: Dlp[S168M]^ΔGPI: Dlp mutant with bulky residue at cavity entrance; HA form used in discs (protein)
chain: PQVAALAAPNPAGGVAGSSIIDQFSPNCSAVTHIFQARGIDAIEIPQKPSNERVLRYCESPSVGTCCTYNMETRMAMQSRQQLEGHTKDQISRMSGILGSKATKFKDIFTALLKEMRTQFNSMFIRTYGVIYERNSYVFSDLFKELETYFANGRVDLLEVMDKFFNTLYQKMFTVLNTQYTFDENYMRCVSEHMKELKPFGDVPDKLSVQIKRSFVATRTYGQALTTASEVAKKVLNVRLNADCTGALTKMQHCGACKGYTEKPCTNYCVNVIKGCLHYQHEFDSEWENFAMAMDKVAERLLGSFNIVMVVEPLNIKISEAIMNFQDSGQDITNRVFQGCGRPKLKKMKRSISPKLQGVQILNARSPVEADTLDIDETLDEAIVLRERRAAEPGSQETSAQQSQEQGVGKSGNGGGGGGGNNRRQQQRRKQQQQRRKQQNNRDDNDDDDNESGGGREPILDRIVRDIRQRVKDYKKFWSNLPHSVCSNEDIASSSDVDGMCWNGHTIDRYMHSITTEHGSNPEFTGNPASTKQTAQMASQLSHLKNAIVHLRNAYNGQDVEWSEQEELPYAGSGAGSGSGSEDDEDDDEGSGLGPFEPSHKPDVERPSVDADNDDDEDAGGRGHMPTHTSRPTSGVDDKNPLIHTTHFDQDHNDLDEDHRQLDEDEDTDAG
modifications: left off: V5, C-terminal, kept
Take B5: in the assay with extracellular Wingless, the “trapping of endogenous Wingless” value is reported as “retained some activity”.

B6: Dally[E149R, N150T, M151Q, T152F]: Dally mutant removing predicted glycosylation site and restoring hydrophobic F (protein)
chain: KHLDLDGIHHHQHHLHSATTHHRRRLQRDSRAKDAVGGSTHQCDAVKSYFESIDIKSSGTYSEKGAICGGNCCNNATELELRDKAAGMFEQLLHHHTSSLRGVLETNAKQFQSHVLELAQISRTQFHSLFSKVYTRMVPSSRMMIHQLYTEIMNHLIYTSNYTNSNGQLGRRGIGSVQSNLEEAVRHFFVQLFPVAYHQMVHLSKNNLGDLHEDYVNCLQHNFDEMHPFGDIPQQVQSNLGKSVHMSNVFMNALLQAAEVLSEADALYGEQLTDTCKLHLLKMHYCPNCNGHHSSSRSETKLCYGYCKNVMRGCSAEYAGLLDSPWSGVVDSLNNLVTTHILSDTGIINVIKHLQTYFSEAIMAAMHNGPELEKKVKKTCGTPSLTPYSSGEPDARPPPHKNNVKWATDPDPGMVLFLSTIDKSKEFYTTIVDNFCDEQQHSRDDHSCWSGDRFGDYTQLLINPGTDSQRYNPEVPFNAKAQTGKLNELVDKLFKIRKSIGAAAPSNSIQATHDIQNDMGEGSGGGEGQIGDDEEEYGGAHGSGDGSGDGPHTPIEESEGTTTNEVESRDSGKTSG
modifications: left off: HA, end not stated, kept
As to B6, the “trapping of endogenous Wingless” value with extracellular Wingless is given as “did not confer lipid-binding activity”.
